Data set [1] is described as follows: Cytotoxicity against MDCK cells assessed as reduction of cell viability. Type of data set: cell-based, Canis lupus familiaris. The note with it: dog. In outline:
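Uninfected MDCK cells. CC50 is the concentration (μM) that reduced cell viability by 50%.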

Data set [2] deals with Influenza A virus. Kind of data set: Antiviral activity against oseltamivir-sensitive Influenza A virus (A/Hong Kong/8/68(H3N2)) infected in MDCK cells assessed as protection against virus-induced cytocidal effect at 20 uM after 48 hrs by CellTiter-Glo assay relative to control. Format: functional. In outline:
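Same cytocidal protection assay in MDCK cells with H3N2 virus, tested at concentrations up to 20 μM. The read-out is the percent inhibition of viral cytocidal effect, with 50% used as the threshold.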
(ATP-based viability assays read luminescence as a measure of living cells.)

Data set [3] in a line: Metabolic stability in human plasma assessed as compound remaining at 1 uM after 10 mins by reverse phase HPLC analysis. Format: ADME, cell-free. Particulars: read-out: Stability. The method, boiled down:
(§1)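 Compound incubated in 80% human plasma at 37 °C for varying times. Initial and remaining parent compound were quantified by reverse-phase HPLC. Benfluorex served as control. Data are averages of duplicate experiments.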

In data set [4] the test system is Influenza A virus. Kind of data set: Antiviral activity against oseltamivir-sensitive Influenza A virus (A/Hong Kong/8/68(H3N2)) assessed as inhibition of viral infectivity in MDCK cells at 10 uM after 6 hrs by FITC conjugated anti-NP antibodies/DAPI staining-based confocal microscopic analysis. Format: functional, organism-based. In outline: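 MDCK cells were infected at MOI = 1 in the presence of 10 μM compound for 6 h. Infected cells were stained with FITC-conjugated anti-NP antibody, with DAPI as nuclear stain, and imaged by confocal microscopy. Infected cells without compound served as control.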

Data set [5] in a line: Metabolic stability in human plasma assessed as compound remaining at 1 uM after 2 hrs by reverse phase HPLC analysis. Type of data set: ADME, cell-free. The note with it: read-out: Stability. The method, boiled down:
as §1

The source made the active and inactive calls.

For orientation: CC50 means the concentration giving 50% cytotoxicity. As to `COC(=O)[C@@]1(C)CCC[C@]2(C)c3cc(OC(=O)CCCC(=O)O)ccc3CC[C@@H]12`, in data set [1], the CC50 was greater than 40 µM. The Activity in data set [2] is listed as less than 50%.
In the case of `CNC(=O)[C@@]1(C)CCC[C@]2(C)c3cc(O)ccc3CC[C@@H]12`, the CC50 in data set [1] is greater than 40 µM. In addition, in data set [2], the Activity is listed as less than 50%.
For the compound `COC(=O)[C@@]1(C)CCC[C@]2(C)c3cc(OC(C)=O)ccc3CC[C@@H]12`, the CC50 in data set [1] is greater than 40 µM. Further, the Activity in data set [2] is less than 50%. In data set [3], the remaining at 10 min, 1 µM worked out at 30%.
Turning to `C[C@]1(C(=O)O)CCC[C@]2(C)c3cc(O)ccc3CC[C@@H]12` [PODOCARIC ACID], in data set [1], the CC50 came to 91.2 µM. In addition, in data set [2], the Activity is less than 50%.
For `C[C@]1(C(=O)OCc2ccccc2)CCC[C@]2(C)c3cc(O)ccc3CC[C@@H]12`, in data set [1], the CC50 was greater than 40 µM. Besides, the Activity in data set [2] is reported as less than 50%.
Regarding `COC(=O)[C@@]1(C)CCC[C@]2(C)c3cc(OC(=O)CCCCCBr)ccc3CC[C@@H]12`, the CC50 in data set [1] was greater than 40 µM. The Activity in data set [2] is given as less than 50%.
The corresponding values for `COC(=O)[C@@]1(C)CCC[C@]2(C)c3cc(OC)ccc3CC[C@@H]12` are greater than 40 µM and less than 50%.
Taken in the same sequence, the figures for `CC(C)c1c(O)ccc2c1CC[C@H]1C(C)(C)CCC[C@]21C` [TOTAROL] were 21 µM and less than 50%.
The corresponding values for `C[C@]1(C(=O)O)CCC[C@]2(C)c3cc(OC(=O)CCC(=O)O)ccc3CC[C@@H]12` are greater than 40 µM and less than 50%.
Consider `C[C@]1(C(=O)OCc2ccccc2)CCC[C@]2(C)c3cc(OCCC(=O)O)ccc3CC[C@@H]12`, for which, in data set [1], the CC50 is greater than 40 µM. Also, the Activity in data set [2] was less than 50%.
`COC(=O)[C@@]1(C)CCC[C@]2(C)c3cc(OC(=O)C4CC4)ccc3CC[C@@H]12`: the CC50 in data set [1] is greater than 40 µM. In addition, the Activity in data set [2] is recorded as less than 50%.
`COC(=O)[C@@]1(C)CCC[C@]2(C)c3cc(OC(=O)C(C)F)ccc3CC[C@@H]12` (stereo partly specified): in data set [1], the CC50 was greater than 40 µM. Moreover, the Activity in data set [2] is recorded as less than 50%.
Taken in the same sequence, the figures for `COC(=O)[C@@]1(C)CCC[C@]2(C)c3cc(OC)ccc3C(=O)C[C@@H]12` were greater than 40 µM and less than 50%.
The corresponding values for `COC(=O)[C@@]1(C)CCC[C@]2(C)c3cc(OCCC(=O)O)ccc3CC[C@@H]12` are greater than 40 µM and less than 50%.
The corresponding values for `COC(=O)[C@@]1(C)CCC[C@]2(C)c3cc(OC(=O)CCCCBr)ccc3CC[C@@H]12` are greater than 40 µM and less than 50%.
Take `COC(=O)[C@@]1(C)CCC[C@]2(C)c3cc(OC(=O)CCBr)ccc3CC[C@@H]12`: the CC50 in data set [1] was greater than 40 µM. Further, in data set [2], the Activity is less than 50%. Also, the inhibition result in data set [4] was “Active”.
With `C=CC(=O)Oc1ccc2c(c1)[C@@]1(C)CCC[C@](C)(C(=O)NC)[C@@H]1CC2`, in data set [1], the CC50 was greater than 40 µM. Moreover, the Activity in data set [2] was less than 50%.
On to `COC(=O)[C@@]1(C)CCC[C@]2(C)c3cc(OC(=O)CCC(=O)O)ccc3CC[C@@H]12`, for which, in data set [1], the CC50 is greater than 40 µM. In data set [2], the Activity is less than 50%.
Regarding `COC(=O)[C@@]1(C)CCC[C@]2(C)c3cc(O)ccc3CC[C@@H]12`, the CC50 in data set [1] is greater than 40 µM. Also, the Activity in data set [2] was less than 50%. In addition, the remaining at 2 h, 1 µM in data set [5] was determined as 86%.
For the compound `C[C@]1(C(=O)OCc2ccccc2)CCC[C@]2(C)c3cc(OC(=O)CCC(=O)O)ccc3CC[C@@H]12`, the CC50 in data set [1] is greater than 40 µM. Further, the Activity in data set [2] is given as less than 50%.
Taken in the same sequence, the figures for `C=CC(=O)Oc1ccc2c(c1)[C@@]1(C)CCC[C@](C)(C(=O)OC)[C@@H]1CC2` were greater than 40 µM and less than 50%.
Regarding `COC(=O)[C@@]1(C)CCC[C@]2(C)c3cc(OC(=O)C(C)C)ccc3CC[C@@H]12`, the CC50 in data set [1] is greater than 40 µM. In addition, the Activity in data set [2] was less than 50%.
Turning to `C=CC(=O)Oc1ccc2c(c1)[C@@]1(C)CCC[C@](C)(C(=O)OCc3ccccc3)[C@@H]1CC2`, the CC50 in data set [1] was greater than 40 µM. The Activity in data set [2] is less than 50%.
Taken in the same sequence, the figures for `COC(=O)[C@@]1(C)CCC[C@]2(C)c3cc(OC(=O)CCCBr)ccc3CC[C@@H]12` were greater than 40 µM and less than 50%.
